Dynein cargo inh: inhibitors of GR-EGFP nuclear translocation, primary screen, dynein cargo transport inhibitor project, imaging, high-content, 3617.4 mouse cells | hit rate 0.47% among 220,000 | test concentration mostly 20 µM; stimulated with dexamethasone, 1 µM; hits give low values | z-score, hits read low;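 active = plate z-score of nuclear minus cytoplasmic receptor signal below a set negative limit, without overly bright fluorescence or cell loss, cut at about -3.5 in these data, passing the limit was not always enough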;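 also: z-score of nuclear minus cytoplasmic ring GR-EGFP intensity difference per well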
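Also added – dexamethasone, 1.0 µM final · Buffer or medium – tet-free, stripped-serum medium · Schedule – induction 48 h, compound 1 h, agonist 30 min · Detection – formaldehyde fixation, Hoechst nuclear stain, 10x automated fluorescence imaging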
ROMK primary: ROMK potassium channel modulators, primary screen, cell-based, thallium flux, MLSMR library; hit rate 2% among 130,000; Tet-inducible ROMK, thallium flux fluorescence; actives lie on both sides; ATP-sensitive inward rectifier potassium channel 1 (Homo sapiens), P48048; B-score at 10 µM;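 active = signal ratio slope over the read window, or its plate-corrected B-score, at least 3 SD from the plate mean, either direction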;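 also: B-score of the F/F0 ratio slope over 7 to 12 s after thallium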
KCC2 mod: KCC2 cotransporter modulators, thallium flux, primary screen, cell-based, HEK293 KCC2, FluoZin-2 fluorescence, MLSMR; Solute carrier family 12 member 5 (Homo sapiens), Q9H2X9; KCC2 cells, thallium flux FluoZin-2 fluorescence; B-score of Tl+ flux slope (higher = more flux/activation; lower = inhibition) at 10 µM; hit rate 2.2% among 190,000; AID 1456, 2008;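 active = thallium flux slope and its plate-corrected score both differing from the plate sample mean at a set confidence after two filtering rounds, in either direction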;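 also: slope of fluorescence scaled to starting intensity during 10 to 20 s after thallium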
Target sequence (Q9H2X9 whole entry, looked up): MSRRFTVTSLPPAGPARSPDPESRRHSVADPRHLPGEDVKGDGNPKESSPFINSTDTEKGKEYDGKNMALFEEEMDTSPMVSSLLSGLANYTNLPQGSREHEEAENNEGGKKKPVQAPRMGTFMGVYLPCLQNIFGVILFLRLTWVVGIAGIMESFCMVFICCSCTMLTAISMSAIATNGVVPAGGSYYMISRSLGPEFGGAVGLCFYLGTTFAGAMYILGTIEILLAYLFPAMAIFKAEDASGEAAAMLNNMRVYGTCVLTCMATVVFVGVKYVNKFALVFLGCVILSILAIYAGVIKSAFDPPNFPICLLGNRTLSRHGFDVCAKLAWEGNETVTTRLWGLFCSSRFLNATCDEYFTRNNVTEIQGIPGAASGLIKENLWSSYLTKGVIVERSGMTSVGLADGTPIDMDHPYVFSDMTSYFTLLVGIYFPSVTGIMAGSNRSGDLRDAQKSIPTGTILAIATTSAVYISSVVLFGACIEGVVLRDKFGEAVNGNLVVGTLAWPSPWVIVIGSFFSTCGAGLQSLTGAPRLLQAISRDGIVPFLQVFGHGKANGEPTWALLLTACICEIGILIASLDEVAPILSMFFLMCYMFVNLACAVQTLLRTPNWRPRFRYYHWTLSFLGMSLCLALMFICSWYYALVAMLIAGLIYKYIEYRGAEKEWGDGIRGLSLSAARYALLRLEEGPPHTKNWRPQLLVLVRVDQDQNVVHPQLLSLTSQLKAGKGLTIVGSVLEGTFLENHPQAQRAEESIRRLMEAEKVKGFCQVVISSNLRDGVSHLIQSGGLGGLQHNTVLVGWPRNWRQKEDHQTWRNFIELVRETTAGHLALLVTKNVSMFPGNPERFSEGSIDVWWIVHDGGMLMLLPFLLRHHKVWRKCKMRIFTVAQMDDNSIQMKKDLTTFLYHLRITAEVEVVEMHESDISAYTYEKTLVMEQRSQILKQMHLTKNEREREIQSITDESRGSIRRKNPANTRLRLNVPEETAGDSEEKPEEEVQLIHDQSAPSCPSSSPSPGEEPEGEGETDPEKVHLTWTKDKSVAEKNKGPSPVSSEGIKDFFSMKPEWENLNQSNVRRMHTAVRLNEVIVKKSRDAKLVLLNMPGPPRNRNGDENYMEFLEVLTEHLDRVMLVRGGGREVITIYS
Redox H2O2 prof: compounds producing H2O2 with reducing agent – biochemical, NIH compound library profiling, artefact control for MLSCN library redox annotation, primary screen | hit rate 0.03% among 200,000 | activation, % at 10 µM | DTT-dependent redox cycling H2O2, phenol red/HRP absorbance; 100% = 100 µM peroxide control, 0% = buffer;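 active = activation of at least 50% relative to the plate's high and low controls in the primary single-dose screen; inactive = activation below 50%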;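 also: compound incubated with DTT at 0.8 mM final as the reducing agent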
Autophagy HCS: autophagy modulators in MEF cells, primary screen, imaging, high-content, MEF GFP-LC3. MEF GFP-LC3 puncta imaging; test concentration mostly 10 µM. calls only at 10 µM (by protocol). hit rate 0.98% among 190,000. AID 463193, 2010;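 active = percentage of spot-positive cells more than 3 SD above its plate mean, without a fluorescence outlier flag or 80% toxicity; inconclusive = no clear call, values can overlap the other calls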
KCC2 sec1: KCC2 modulators in sodium-free buffer, confirmation, cell-based, HEK293 KCC2, thallium flux, secondary assay; FluoZin2 fluorescence; hits give high values; hit rate 15% among 3,700; normalised thallium flux (F/F0 slope) at 10 µM; shares compounds with KCC2 mod;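 active = thallium flux slope above the same plate's solvent-only control mean plus 3 SD; inconclusive = the two replicate wells disagree; inactive = no significant difference from solvent-only control wells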
KCC2 bumet counter: thallium flux persisting under bumetanide in KCC2 cells, confirmation, counter-screen for KCC2 modulator project, cell-based, HEK293 KCC2, FluoZin2, secondary assay 3; shares compounds with KCC2 mod; HEK293-KCC2 + bumetanide/ouabain; hits give high values; normalized thallium flux at 10 µM; hit rate 49% among 3,700;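 active = thallium entry rate above the same plate's blocked-transporter control wells by more than 3 SD; inconclusive = the two repeat wells disagree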;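 also: raw slope of fluorescence over initial fluorescence between 10 and 20 s after thallium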
KCC2 secondary2: KCC2 modulators without ouabain present, confirmation, cell-based, HEK293 KCC2, thallium flux, FluoZin2, secondary assay 2 | shares compounds with KCC2 mod | normalized thallium flux at 10 µM | thallium flux FluoZin2 fluorescence; actives lie on both sides; F/F0 rise rate, 10–20 s post-thallium | hit rate 23% among 3,700;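 active = thallium flux slope more than 3 SD above or below the plate's solvent-only control mean, mostly below; inconclusive = the two repeat wells disagreed; inactive = no significant shift from solvent-only controls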
HEK293 Tl flux: thallium flux modulation in parental HEK cells, confirmation, counter-screen for KCC2 modulator project, cell-based, counterscreen 1; hit rate 46% among 3,700; shares compounds with KCC2 mod; thallium flux rate (normalised fluorescence) at 10 µM; HEK293 parental cells, thallium flux FluoZin2, ouabain; baseline-ratio fluorescence slope, 10–20 s after thallium; AID 1716, 2009;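 active = thallium flux rate significantly above the same plate's solvent-only control wells, beyond their mean plus 3 SD; inconclusive = the two replicate wells gave conflicting results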
KCC2 retest ouab: KCC2 inhibitors and activators, ouabain retest, confirmation, HEK-KCC2 cells; shares compounds with KCC2 mod; HEK293-KCC2, thallium flux FluoZin2 fluorescence; bidirectional: low = inhibitor, high = activator; raw Tl+ flux slope (below DMSO = inhibition, above = activation) at 10 µM; hit rate 48% among 3,700;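 active = thallium flux slope beyond 3 SD from same-plate DMSO control mean in most replicates, usually higher, sometimes lower; inconclusive = repeat tests gave conflicting results; inactive = no significant difference from controls in most replicates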;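 also: slope of initial-normalized fluorescence between seconds 10 and 20 after thallium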
HEK counter2: native HEK Tl+ uptake effects, second counter-screen – HEK cells, counterscreen 2, counter-screen for KCC2 modulator project, confirmation; shares compounds with KCC2 mod; HEK293 parental, thallium flux FluoZin-2 fluorescence slope; thallium flux slope at 10 µM; hit rate 33% among 3,700; AID 1718, 2009;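 active = thallium flux slope above the same plate's solvent-control mean plus 3 SD in both duplicate wells; inconclusive = duplicate wells that disagreed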;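 also: run without ouabain in cells lacking the KCC2 cotransporter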
Large screens that a line does not name were inactive (follow-up assays come after a bar, where shown). An excerpt weighted towards active compounds, which were near 4.1% of everything screened.

O=C(NC(=S)Nc1cc(Cl)ccc1O)c1cccc(Br)c1	KCC2 mod 6.5 (no result: ROMK primary, Redox H2O2 prof, Autophagy HCS) | KCC2 sec1 inactive | KCC2 bumet counter 0.031 | KCC2 secondary2 inactive | HEK293 Tl flux 0.014 | KCC2 retest ouab 0.027 | HEK counter2 0.018
Cc1cccc(C(=O)NC(=S)Nc2ccc(S(=O)(=O)N(C)c3ccccc3)cc2)c1	KCC2 mod 2.49 (no result: ROMK primary) | KCC2 sec1 inactive | KCC2 bumet counter 0.0139 | KCC2 secondary2 inactive | HEK293 Tl flux inactive | KCC2 retest ouab 0.026 | HEK counter2 0.0117
O=[N+]([O-])c1cccc(-c2nc3ccccc3s/c2=N/O)c1	none (no result: ROMK primary, Redox H2O2 prof, Autophagy HCS)
Nc1nc2c([N+](=O)[O-])cccc2s1	none
CCOC(=O)c1sc(-c2cccc(C(F)(F)F)c2)nc1O	KCC2 mod 8.1 (no result: ROMK primary, Redox H2O2 prof, Autophagy HCS) | KCC2 sec1 inactive | KCC2 bumet counter 0.015 | KCC2 secondary2 inactive | HEK293 Tl flux 0.012 | KCC2 retest ouab inconclusive | HEK counter2 0.014
CC(C)C[C@H](NC(=O)c1nc[nH]c1C(=O)N1CCN(C(=O)OC(C)(C)C)CC1)C(=O)OCc1ccccc1	none (no result: ROMK primary)
CCN(CC)C(=O)C1CC(=O)N(c2ccc(OC)cc2)C1c1ccc(OC)cc1 (stereo unspecified)	KCC2 mod -4.1 (no result: ROMK primary) | KCC2 sec1 inactive | KCC2 bumet counter 0.0057 | KCC2 secondary2 inactive | HEK293 Tl flux inactive | KCC2 retest ouab inactive | HEK counter2 inactive
O=C(Nc1ccc(Cl)cn1)C1CCCN1S(=O)(=O)c1cccc2ccccc12 (stereo unspecified)	none
Nc1nnc(SCC(=O)c2ccc3c(c2)NC(=O)CO3)s1	none
Cc1cccc(NC(=S)N=Nc2c(O)n(C)c3ccc(S(=O)(=O)N4CCOCC4)cc23)c1	KCC2 mod 10.5 | KCC2 sec1 inconclusive | KCC2 bumet counter 0.0553 | KCC2 secondary2 inactive | HEK293 Tl flux 0.0187 | KCC2 retest ouab inactive | HEK counter2 inconclusive
CC1(C)CC(NC(=S)Nc2ccc([N+](=O)[O-])cc2)CC(C)(C)N1	none
Cc1cc(=O)[nH]c(N/N=C/c2cn(CCC#N)nc2-c2ccccc2)n1	none
COC(=O)C1=C(Nc2ccccc2NS(=O)(=O)c2ccc(C(F)(F)F)cc2Cl)CSC1	KCC2 mod 5.5 (no result: Redox H2O2 prof, Autophagy HCS) | KCC2 sec1 inactive | KCC2 bumet counter 0.011 | KCC2 secondary2 inactive | HEK293 Tl flux 0.012 | KCC2 retest ouab inconclusive | HEK counter2 0.012
C=CCn1c(SCCCc2ccccc2)nc2c1c(=O)[nH]c(=O)n2C	KCC2 mod -3.7 (no result: ROMK primary) | KCC2 sec1 inactive | KCC2 bumet counter inactive | KCC2 secondary2 inactive | HEK293 Tl flux inconclusive | KCC2 retest ouab inactive | HEK counter2 inactive
CCSc1oc(-c2ccco2)nc1S(=O)(=O)c1ccccc1	KCC2 mod 6.5 (no result: ROMK primary) | KCC2 sec1 inactive | KCC2 bumet counter inactive | KCC2 secondary2 inactive | HEK293 Tl flux inactive | KCC2 retest ouab inactive | HEK counter2 inactive
Cc1oc(-c2ccc(Cl)cc2)nc1CS(=O)CC(=O)NCc1cccs1 (stereo unspecified)	KCC2 mod -3.6 (no result: ROMK primary) | KCC2 sec1 inactive | KCC2 bumet counter inactive | KCC2 secondary2 inactive | HEK293 Tl flux inactive | KCC2 retest ouab inactive | HEK counter2 inactive
COc1ccc(C(=O)/C=C2/Sc3cc4c(cc3N2C)OCO4)cc1	none (no result: ROMK primary)
COc1ccccc1-n1cnnc1SC(C)C(=O)Nc1cccc([N+](=O)[O-])c1 (stereo unspecified)	none
Cc1noc(/C=C/Nc2ccc(F)cc2F)c1[N+](=O)[O-]	none
O=C(CN1CCCCC1)Nc1cccc(Oc2ccccc2)c1	none
COC(=O)c1c(N2C(=O)CC(Sc3ccccc3C(=O)O)C2=O)sc2c1CCCC2 (stereo unspecified)	none
COc1ccc(/C=N/NC(=O)c2cccnc2)cc1CN1CCc2ccccc2C1	none (no result: Redox H2O2 prof, Autophagy HCS)
CCn1c(C)nc2cc(C(=O)N/N=C/c3cccc(O)c3O)ccc21	none
Cc1ccc(CNC(=O)/C=C/c2ccc(S(=O)(=O)N3CCOCC3)cc2)cc1	none
CCOc1ccc(S(=O)(=O)NCCC(=O)OCN2C(=O)c3ccccc3C2=O)cc1	none (no result: KCC2 mod)
Cc1c(N=NC2=C(O)CC(C)(C)CC2=O)c(=O)n(-c2ccccc2)n1C	none
Cc1ccc(-n2nc(C(=O)O)cc2-c2ccc(Cl)cc2)cc1	KCC2 mod -3.7 | KCC2 sec1 inactive | KCC2 bumet counter inactive | KCC2 secondary2 inactive | HEK293 Tl flux inactive | KCC2 retest ouab 0.017 | HEK counter2 inactive
Cc1occc1C(=O)NNC(=O)C1CCCCC1	none
C/C(=N\NC(=S)Nc1ccc(F)cc1)C1CC1	KCC2 mod 8.39 (no result: ROMK primary) | KCC2 sec1 inactive | KCC2 bumet counter 0.0236 | KCC2 secondary2 inactive | HEK293 Tl flux 0.0181 | KCC2 retest ouab 0.0277 | HEK counter2 0.0217
CC(C)Cn1nnc2c(=O)oc3ccccc3c21	none (no result: ROMK primary, KCC2 mod) | KCC2 sec1 inactive | KCC2 bumet counter inactive | KCC2 secondary2 0.0268 | HEK293 Tl flux 0.00524 | KCC2 retest ouab 0.012 | HEK counter2 0.0084
N#CCCN(Cc1ccccc1)C(=S)NC(=O)c1ccccc1	none (no result: ROMK primary, KCC2 mod)
Nc1oc2ccc(F)cc2c(=O)c1C=O	none

Compound activity from PubChem BioAssay.
